The source of these data is ChEMBL document CHEMBL5365541, “Designing peptide amphiphiles as novel antibacterials and antibiotic adjuvants against gram-negative bacteria” (Bioorg Med Chem, 2023).

The structures appear in SMILES notation. In brackets after ≈: the same amount, converted by molar mass. Activity calls are given as the source filed them. The calls are words filed in the database; no cut-off is given here. Starred links: 1 amine or outer side, 2 acyl side, 3 side chain; linkers in the order of their positions; H or OH if unused. Non-standard residues stand in square brackets, D forms with d. Residues, ends and D or L forms follow the SMILES beside them. ξ: configuration not given here. X3 = CCCCCCCCCCCCCCCCCCN([C@@H](Cc1c[nH]cn1)C(=O)[*:2])[*:1]; X5 = CCCCCCCCCCCCCCCCCCN([C@@H](CCCNC(=N)N)C(=O)[*:2])[*:1]; ξDap = NCC(N)C(=O)O

Data set [1] has as its system HT-29. The data set can be described thus: Cytotoxicity against human HT-29 cells assessed as reduction in cell viability at 500 ug/ml incubated for 24 hrs at pH 6.5 by MTT assay. In kind it is toxicity, cell-based. The conditions noted are these: ht-29, pH 6.5, 24 h, dose 500 µg/ml. In a few lines:
(§1)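 HT-29 cells in McCoy's 5a with 10% FBS were seeded at 15,000 cells/well and grown 24 h at 37 °C, 10% CO2. Medium then changed to pH 7.4 or pH 6.5 (20 mM MOPS, acidified with HCl). Peptide added in 2-fold dilutions, 7.8–500 µg/mL, for 24 h. Wells washed and given fresh pH 7.4 medium. MTT (12 mM, 10 µL) added for 4 h, then SDS-HCl for 4 h; A570 read.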
For orientation: Tetrazolium dyes change colour on reduction, which living cells bring about.

Data set [2] in a line: Cytotoxicity against human HT-29 cells assessed as viable cells at 250 ug/ml incubated for 24 hrs at pH 7.4 by MTT assay. In kind it is toxicity, cell-based. The conditions noted are these: at 250 µg/mL, read-out: Activity. In a few lines: as §1
Data set [3] has as its system HT-29. The data set can be described thus: Cytotoxicity against human HT-29 cells assessed as loss of cell viability at 125 ug/ml incubated for 24 hrs at pH 7.4 by MTT assay. The note with it: ht-29, pH 7.4, 24 h, at 125 µg/mL. The format is toxicity, cell-based. In a few lines: as §1
The nature of data set [4]: Retention time of the compound by RP-HPLC analysis. In kind it is physicochemical. In a few lines:
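Reverse-phase HPLC, linear gradient 0–100% acetonitrile in water with 0.1% TFA over 20 min; retention time recorded.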

Data set [5] deals with Acinetobacter baumannii. The data set can be described thus: Antibacterial activity against Acinetobacter baumannii incubated for 20 to 24 hrs by broth microdilution method. The format is functional. The note with it: time 20-24 hrs. In a few lines:
(§2)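 Broth microdilution: colonies suspended directly to 1.5×10^8 CFU/mL (0.5 McFarland), then diluted in Mueller–Hinton broth to ~10^5 CFU/mL final. PA stock 1 mg/mL in water, pH 7, serially diluted in MHB. Plates incubated 20–24 h at 37 °C. MIC = lowest concentration inhibiting growth, read as OD600 with optional 1% TTC staining. Triplicate.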
A general note: Broth dilution looks for growth in wells or tubes with falling amounts of substance.

In data set [6] the test system is Escherichia coli. The data set can be described thus: Antibacterial activity against Escherichia coli K12 incubated for 20 to 24 hrs by broth microdilution method. The format is functional. The conditions noted are these: time 20-24 hrs. In short, it runs like this:
as §2

Data set [7] deals with Staphylococcus aureus. The data set can be described thus: Antibacterial activity against methicillin-resistant Staphylococcus aureus JE2 incubated for 20 to 24 hrs by broth microdilution method. In kind it is functional. The note with it: time 20-24 hrs. In a few lines: (§3)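 Broth microdilution in MHB: direct colony suspension at 0.5 McFarland diluted to ~10^5 CFU/mL final; peptide stock 1 mg/mL in water at pH 7, serially diluted. Incubated 20-24 h at 37 °C; MIC taken as the lowest concentration inhibiting growth (OD 600 nm, 1% TTC stain); triplicate; vancomycin and gentamicin as positive controls.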

In data set [8] the test system is Staphylococcus aureus. The data set can be described thus: Antibacterial activity against methicillin-resistant Staphylococcus aureus 13C incubated for 20 to 24 hrs by broth microdilution method. In kind it is functional. The note with it: time 20-24 hrs. In short, it runs like this: as §3
Data set [9] is described as follows: (§4) Cytotoxicity against human HT-29 cells assessed as inhibition of cell growth incubated for 24 hrs at pH 6.5 by MTT assay. The note with it: HT-29 cells, pH 6.5. The format is toxicity, cell-based. In short, it runs like this:
as §1

A short description of data set [10]: (§5) Cytotoxicity against human HT-29 cells assessed as inhibition of cell growth incubated for 24 hrs at pH 7.4 by MTT assay. The format is toxicity, cell-based. The note with it: HT-29 cells, pH 7.4. In a few lines:
as §1

Data set [11] is described as follows: Self assembly property of the compound assessed as zeta potential at 250 ug/mL at pH 7 measured after 2 hrs. In kind it is physicochemical. The conditions noted are these: pH 7, 2 h, dose 250 µg/ml. In a few lines: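 Peptide self-assembled at 1 mg/mL, pH 7, annealed 2 h at 80 °C, and aged overnight. Diluted to 250 µg/mL in water; zeta potential measured at 25 °C.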

Data set [12] can be described thus: Self assembly property of the compound assessed as formation of micelles at 1 mg/ml incubated overnight by transmission electron microscopy. The format is physicochemical. In a few lines: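 Samples were dissolved at 2 mM in water, pH 7, and left at room temperature overnight. Applied to copper grids for 5 min, blotted, and negatively stained with NanoVan for 30 s. Imaged by TEM at 120 kV.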

Data set [13] has as its system Escherichia coli. The data set can be described thus: Ratio of MIC for Escherichia coli K12 at pH 5.5 to MIC for Escherichia coli K12 at pH 7.0.
Data set [14] has as its system Staphylococcus aureus. The data set can be described thus: Ratio of MIC for methicillin-resistant Staphylococcus aureus JE2 at pH 5.5 to MIC for methicillin-resistant Staphylococcus aureus JE2 at pH 7.0.
Data set [15] relates to Staphylococcus aureus. The data set can be described thus: Antibacterial activity against methicillin resistant Staphylococcus aureus JE2 measured over 21 days by broth microdilution method. In kind it is functional, organism-based. The conditions noted are these: time 21.0 day.
In data set [16] the test system is Staphylococcus aureus. The data set can be described thus: Antibacterial activity against Methicillin-resistant Staphylococcus aureus JE2 infected in Galleria mellonella assessed as survival at 50 mg/kg measured after 4 days relative to control. In kind it is functional. The conditions noted are these: JE2, 96 h, time 4 day. In a few lines:
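G. mellonella larvae injected with 10 µL MRSA JE2 at a pre-set infective dose (60-80% lethality within 48 h, not 100% within 24 h) into last left proleg; after 2 h, 10 µL peptide or antibiotic injected into last right proleg; larvae held at 37 °C, mortality recorded daily for 4 days; untreated infected and PBS-only larvae as controls.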

Data set [17] has as its system HT-29. The data set is described as §4. In kind it is toxicity, cell-based. The note with it: ht-29, pH 6.5, 24 h, time 24 hrs. In short, it runs like this: as §1
The subject of data set [18] is HT-29. Described as §5. In kind it is toxicity, cell-based. The conditions noted are these: ht-29, pH 7.4, 24 h, time 24 hrs. In a few lines: as §1

What is called MIC is the lowest concentration found to suppress growth. Low readings indicate greater potency, high ones weaker potency. Broadly, the IC50 is the concentration at which inhibition is half-maximal. Turning to `CCCCCCCCCCCCCCCCCCN[C@@H](Cc1c[nH]cn1)C(=O)N[C@@H](Cc1c[nH]cn1)C(=O)NC(CN)C(=O)NC(CN)C(=O)NC(CN)C(=O)O` (stereo partly drawn) (H-[X3]H[ξDap][ξDap][ξDap]-OH), the Activity entry in [1] was “Non-Toxic”; in data set [3], 100%; in data set [11] it was 30.4 mV; in data set [12] it was “Active”. Moreover, in data set [2], the viability at 24 h, 250 ug/ml was 0%. Moreover, the Retention_time in data set [4] was found to be 14.4 min. The MIC in data set [5] was 64 µg/mL (≈ 79.7 µM); in data set [6], 64 µg/mL (≈ 79.7 µM); in [7], 64 µg/mL (≈ 79.7 µM); in [8] it was 32 µg/mL (≈ 39.8 µM). Besides, the IC50 at 24 h in data set [9] worked out at 72.3 µg/mL (≈ 90 µM); in data set [10] it was 126 µg/mL (≈ 157 µM). Further, the Ratio in data set [13] and in data set [14] was greater than 1 each time.
`CCCCCCCCCCCCCCCCCCN[C@@H](CCCNC(=N)N)C(=O)N[C@@H](CCCNC(=N)N)C(=O)NC(CN)C(=O)NC(CN)C(=O)NC(CN)C(=O)O` (stereo partly drawn) (H-[X5]R[ξDap][ξDap][ξDap]-OH) yielded a Retention_time in data set [4] of 14.6 min. Besides, the MIC was 32 µg/mL (≈ 38 µM) in data set [5], 32 µg/mL (≈ 38 µM) in [6], 32 µg/mL (≈ 38 µM) in data set [7] and 16 µg/mL (≈ 19 µM) in [8]. Also, the IC50 at 24 h in data set [9] amounted to 81.7 µg/mL (≈ 97.1 µM); in [10], 117 µg/mL (≈ 139 µM). For the same compound, the Activity in [11] is on record as 30.1 mV; in data set [12], “Active”. Besides, the Ratio in data set [13] and in data set [14] was greater than 1 each time.
For the compound `CNC(C)[C@@H]1CC[C@@H](N)[C@@H](O[C@H]2[C@H](O)[C@@H](O[C@H]3OC[C@](C)(O)[C@H](NC)[C@H]3O)[C@H](N)C[C@@H]2N)O1` (stereo partly drawn), the MIC in data set [5] and in [6] was 1 µg/mL (≈ 2.09 µM) each time. Besides, the result in [15] was Active.
In turn, `CN[C@H](CC(C)C)C(=O)N[C@H]1C(=O)N[C@@H](CC(N)=O)C(=O)N[C@H]2C(=O)N[C@H]3C(=O)N[C@H](C(=O)N[C@H](C(=O)O)c4cc(O)cc(O)c4-c4cc3ccc4O)[C@H](O)c3ccc(c(Cl)c3)Oc3cc2cc(c3O[C@@H]2O[C@H](CO)[C@@H](O)[C@H](O)[C@H]2O[C@H]2C[C@](C)(N)[C@H](O)[C@H](C)O2)Oc2ccc(cc2Cl)[C@H]1O` [VANCOMYCIN] displayed an MIC in [6] of 128 µg/mL (≈ 88.3 µM). Moreover, the survival at 50 mg/kg in data set [16] came out at 30%.
As for `CCCCCCCCCCCCCCCCCCN[C@@H](C)C(=O)N[C@@H](C)C(=O)NC(CN)C(=O)NC(CN)C(=O)NC(CN)C(=O)O` (stereo partly drawn), in data set [4], the Retention_time amounted to 15.9 min. Also, the MIC in [5] was determined as 64 µg/mL (≈ 95.4 µM); in [6] it was 32 µg/mL (≈ 47.7 µM); in data set [7] it was 32 µg/mL (≈ 47.7 µM); in [8] it was 64 µg/mL (≈ 95.4 µM). Also, the Activity entry in data set [17] is reported as “Non-Toxic”; in data set [18] it was “Non-Toxic”; in data set [11], 10.3 mV; in data set [12] it was “Active”. For the same compound, the Ratio in data set [13] and in [14] was greater than 1 in each case.
`CO[C@H]1/C=C/O[C@@]2(C)Oc3c(C)c(O)c4c(O)c(c(/C=N/N5CCN(C)CC5)c(O)c4c3C2=O)NC(=O)/C(C)=C\C=C\[C@H](C)[C@H](O)[C@@H](C)[C@@H](O)[C@@H](C)[C@H](OC(C)=O)[C@@H]1C` [RIFAMPIN]: the MIC in [5] and in data set [6] was 8 µg/mL (≈ 9.72 µM) throughout.
